Data from ChEMBL document CHEMBL4052618, “Design, synthesis, SAR discussion, in vitro and in vivo evaluation of novel selective EGFR modulator to inhibit L858R/T790M double mutants” (Eur J Med Chem, 2017).

Legend:
[1] = target: Ephrin type-B receptor 2 (Homo sapiens) (UniProt P29323); experiment: Inhibition of EPHB2 (unknown origin) at 1 uM relative to control
[2] = target: Proto-oncogene tyrosine-protein kinase ROS (Homo sapiens) (UniProt P08922); experiment: Inhibition of ROS1 (unknown origin) at 1 uM relative to control
Chain of Proto-oncogene tyrosine-protein kinase ROS (Homo sapiens) (P08922 whole entry): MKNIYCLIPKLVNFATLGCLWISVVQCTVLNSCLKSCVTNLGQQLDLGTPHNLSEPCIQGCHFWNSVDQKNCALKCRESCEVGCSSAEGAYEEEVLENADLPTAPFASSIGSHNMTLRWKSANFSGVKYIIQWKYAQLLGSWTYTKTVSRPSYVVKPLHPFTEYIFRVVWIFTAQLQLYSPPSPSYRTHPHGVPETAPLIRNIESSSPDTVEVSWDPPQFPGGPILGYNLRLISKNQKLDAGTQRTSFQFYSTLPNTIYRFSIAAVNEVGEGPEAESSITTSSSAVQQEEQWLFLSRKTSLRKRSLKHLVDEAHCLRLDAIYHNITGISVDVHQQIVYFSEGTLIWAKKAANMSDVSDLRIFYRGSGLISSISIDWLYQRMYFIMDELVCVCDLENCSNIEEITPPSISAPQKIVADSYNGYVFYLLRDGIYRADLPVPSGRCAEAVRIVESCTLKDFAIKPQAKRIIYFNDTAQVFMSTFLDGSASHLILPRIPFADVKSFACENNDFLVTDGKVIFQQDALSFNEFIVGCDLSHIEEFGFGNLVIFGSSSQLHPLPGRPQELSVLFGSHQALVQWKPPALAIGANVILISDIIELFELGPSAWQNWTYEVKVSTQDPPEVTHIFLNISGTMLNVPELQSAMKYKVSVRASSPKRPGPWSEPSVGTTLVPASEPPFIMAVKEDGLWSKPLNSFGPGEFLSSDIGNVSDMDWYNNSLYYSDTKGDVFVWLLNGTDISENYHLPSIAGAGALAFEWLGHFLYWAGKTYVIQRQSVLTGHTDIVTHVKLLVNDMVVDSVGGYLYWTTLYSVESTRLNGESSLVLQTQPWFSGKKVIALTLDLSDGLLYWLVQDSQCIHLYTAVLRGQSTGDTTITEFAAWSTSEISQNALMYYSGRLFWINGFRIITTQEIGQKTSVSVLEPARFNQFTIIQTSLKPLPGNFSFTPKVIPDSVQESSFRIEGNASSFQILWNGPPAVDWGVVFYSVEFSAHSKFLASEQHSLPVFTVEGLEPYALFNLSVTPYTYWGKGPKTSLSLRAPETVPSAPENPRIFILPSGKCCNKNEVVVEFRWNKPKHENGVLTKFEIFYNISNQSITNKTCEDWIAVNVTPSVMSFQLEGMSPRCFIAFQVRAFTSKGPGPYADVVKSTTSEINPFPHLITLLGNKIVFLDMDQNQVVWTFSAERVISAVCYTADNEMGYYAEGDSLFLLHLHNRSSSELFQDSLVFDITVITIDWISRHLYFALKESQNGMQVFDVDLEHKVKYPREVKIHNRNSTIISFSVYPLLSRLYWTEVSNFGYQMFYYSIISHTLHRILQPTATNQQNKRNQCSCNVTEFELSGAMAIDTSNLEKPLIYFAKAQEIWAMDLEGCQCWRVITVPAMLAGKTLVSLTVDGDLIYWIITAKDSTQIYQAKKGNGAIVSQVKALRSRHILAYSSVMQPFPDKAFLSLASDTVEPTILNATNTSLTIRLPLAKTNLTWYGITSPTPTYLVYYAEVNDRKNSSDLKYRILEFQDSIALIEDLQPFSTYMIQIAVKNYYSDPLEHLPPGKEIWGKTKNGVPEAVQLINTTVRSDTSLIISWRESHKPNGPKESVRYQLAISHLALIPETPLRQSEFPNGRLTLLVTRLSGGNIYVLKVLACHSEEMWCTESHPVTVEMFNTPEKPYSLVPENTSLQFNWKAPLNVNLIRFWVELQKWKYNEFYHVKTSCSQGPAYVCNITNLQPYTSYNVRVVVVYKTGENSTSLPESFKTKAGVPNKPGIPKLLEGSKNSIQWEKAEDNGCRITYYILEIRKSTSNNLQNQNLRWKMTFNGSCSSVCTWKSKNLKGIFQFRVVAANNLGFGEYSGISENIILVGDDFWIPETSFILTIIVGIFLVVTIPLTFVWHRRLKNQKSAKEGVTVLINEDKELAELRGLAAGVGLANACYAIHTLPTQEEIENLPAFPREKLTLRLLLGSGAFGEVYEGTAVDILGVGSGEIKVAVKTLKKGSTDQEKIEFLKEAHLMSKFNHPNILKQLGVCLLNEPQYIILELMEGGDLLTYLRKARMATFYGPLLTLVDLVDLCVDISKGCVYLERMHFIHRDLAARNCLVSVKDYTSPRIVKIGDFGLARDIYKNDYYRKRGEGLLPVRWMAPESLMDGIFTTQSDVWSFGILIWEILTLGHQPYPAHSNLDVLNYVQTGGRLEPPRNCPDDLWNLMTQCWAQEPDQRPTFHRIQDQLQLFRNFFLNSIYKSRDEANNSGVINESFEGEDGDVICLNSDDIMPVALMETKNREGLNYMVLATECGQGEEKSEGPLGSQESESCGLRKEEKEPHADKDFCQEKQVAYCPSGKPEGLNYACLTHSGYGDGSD

[3] = Half life in monkey liver microsomes; type: ADME, Macaca mulatta, microsome; conditions: rhesus monkey
[4] = MRT in Sprague-Dawley rat at 10 mg/kg, po administered via gavage by LC-MS/MS analysis; type: ADME, organism-based; conditions: in vivo
How it was run: (§1)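 Male Sprague-Dawley rats (200-240 g) received 1 mg/kg by tail-vein injection in 2% DMSO, 20% PEG400 and 78% buffered saline, or 10 mg/kg by oral gavage in 0.5% methylcellulose. Orbital sinus blood was drawn into heparinized tubes at 2, 5, 15 and 30 min and at 1, 2, 4, 8, 12 and 24 h, then centrifuged. Plasma was measured by LC/MS/MS in SRM mode, with non-compartmental analysis.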

NCI-H1975 [5] = experiment: In vivo anti tumor activity against human NCI-H1975 cells xenografted in nude C.B-17 SCID mouse model assessed as tumor volume at 20 mg/kg, ig for 18 days measured twice a week (reference value: 948.05 mm3); type: functional
[6] = target: Vascular endothelial growth factor receptor 2 (Homo sapiens) (UniProt P35968); experiment: Inhibition of KDR (unknown origin) at 1 uM relative to control
[7] = target: BDNF/NT-3 growth factors receptor (Homo sapiens) (UniProt Q16620); experiment: Inhibition of NTRK2 (unknown origin) at 1 uM relative to control
[8] = target: Activated CDC42 kinase 1 (Homo sapiens) (UniProt Q07912); experiment: Inhibition of TNK2 (unknown origin) at 1 uM relative to control
[9] = target: MAP kinase-interacting serine/threonine-protein kinase 2 (Homo sapiens) (UniProt Q9HBH9); experiment: Inhibition of MKNK2 (unknown origin) at 1 uM relative to control
[10] = tested on: RAF proto-oncogene serine/threonine-protein kinase (Homo sapiens), P04049 [Y340D,Y341D]; experiment: Inhibition of RAF1 Y340D/Y341D double mutant (unknown origin) at 1 uM relative to control
Chain of RAF proto-oncogene serine/threonine-protein kinase (Homo sapiens), P04049 [Y340D,Y341D] (P04049 whole entry Y340D/Y341D): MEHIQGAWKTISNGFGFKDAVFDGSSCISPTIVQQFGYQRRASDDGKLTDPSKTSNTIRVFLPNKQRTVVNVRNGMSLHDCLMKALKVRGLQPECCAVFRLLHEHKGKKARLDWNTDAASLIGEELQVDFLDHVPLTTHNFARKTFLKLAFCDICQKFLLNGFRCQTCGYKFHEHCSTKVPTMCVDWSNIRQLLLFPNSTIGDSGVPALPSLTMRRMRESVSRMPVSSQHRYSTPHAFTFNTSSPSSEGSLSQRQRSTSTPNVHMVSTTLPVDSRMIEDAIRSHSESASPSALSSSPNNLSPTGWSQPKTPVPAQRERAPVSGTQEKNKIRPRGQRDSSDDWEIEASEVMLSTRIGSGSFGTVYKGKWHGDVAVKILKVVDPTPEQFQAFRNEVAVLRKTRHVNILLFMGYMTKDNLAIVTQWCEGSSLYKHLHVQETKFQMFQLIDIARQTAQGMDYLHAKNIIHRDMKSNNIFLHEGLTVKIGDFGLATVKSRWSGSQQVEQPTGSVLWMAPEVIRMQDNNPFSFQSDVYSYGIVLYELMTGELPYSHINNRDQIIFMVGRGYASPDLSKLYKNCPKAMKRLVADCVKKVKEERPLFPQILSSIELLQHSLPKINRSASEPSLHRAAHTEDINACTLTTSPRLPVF

[11] = AUC (0 to 24 hrs) in Sprague-Dawley rat at 10 mg/kg, po administered via gavage by LC-MS/MS analysis; type: ADME, organism-based; parameters: time < 24 hr, dose 10 mg/kg, route oral; conditions: in vivo
[12] = target: Fibroblast growth factor receptor 3 (Homo sapiens) (UniProt P22607); experiment: Inhibition of FGFR3 (unknown origin) at 1 uM relative to control
[13] = target: cGMP-dependent protein kinase 1 (Homo sapiens) (UniProt Q13976); experiment: Inhibition of PRKG1 (unknown origin) at 1 uM relative to control
Chain of cGMP-dependent protein kinase 1 (Homo sapiens) (Q13976 whole entry): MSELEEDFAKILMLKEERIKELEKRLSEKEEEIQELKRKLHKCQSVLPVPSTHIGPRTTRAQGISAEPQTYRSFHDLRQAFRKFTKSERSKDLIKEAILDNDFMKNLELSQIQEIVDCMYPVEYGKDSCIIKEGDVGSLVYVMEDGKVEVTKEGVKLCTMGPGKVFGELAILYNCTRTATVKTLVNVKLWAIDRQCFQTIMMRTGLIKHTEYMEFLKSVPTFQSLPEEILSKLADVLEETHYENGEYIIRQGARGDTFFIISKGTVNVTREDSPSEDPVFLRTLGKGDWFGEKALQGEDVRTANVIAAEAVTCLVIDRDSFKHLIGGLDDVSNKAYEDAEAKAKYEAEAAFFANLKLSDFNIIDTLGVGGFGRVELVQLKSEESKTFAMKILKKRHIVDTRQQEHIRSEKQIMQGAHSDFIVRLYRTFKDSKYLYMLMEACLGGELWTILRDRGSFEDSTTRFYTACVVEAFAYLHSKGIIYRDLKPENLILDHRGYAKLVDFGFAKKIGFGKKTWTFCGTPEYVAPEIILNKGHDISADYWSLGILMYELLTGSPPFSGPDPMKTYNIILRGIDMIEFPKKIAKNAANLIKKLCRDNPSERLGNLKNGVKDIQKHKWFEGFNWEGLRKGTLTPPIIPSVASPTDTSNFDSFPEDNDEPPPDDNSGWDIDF

[14] = target: Platelet-derived growth factor receptor alpha (Homo sapiens) (UniProt P16234); experiment: Inhibition of PDGFRA (unknown origin) at 1 uM relative to control
[15] = target: Tyrosine-protein kinase SYK (Homo sapiens) (UniProt P43405); experiment: Inhibition of SYK (unknown origin) at 1 uM relative to control
NCI-H1975 [16] = experiment: Antiproliferative activity against human NCI-H1975 cells harboring EGFR L858R/T790M double mutant; type: functional, cell-based
How it was run: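 A431 was grown in EMEM with 10% FBS; HCC827 and NCI-H1975 were grown in RPMI-1640 with 10% FBS. Cell viability experiments were repeated at least three times.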

[17] = target: Glycogen synthase kinase-3 beta (Homo sapiens) (UniProt P49841); experiment: Inhibition of GSK3B (unknown origin) at 1 uM relative to control
[18] = target: Serine/threonine-protein kinase B-raf (Homo sapiens) (UniProt P15056); experiment: Inhibition of BRAF (unknown origin) at 1 uM relative to control
[19] = target: Epidermal growth factor receptor (Homo sapiens, UniProt P00533, L858R/T790M); experiment: Inhibition of human recombinant cytoplasmic GST-tagged EGFR T790M/L858R double mutant (668 to 1210 residues) expressed in baculovirus using TK-substrate-biotin preincubated for 15 mins followed by substrate addition measured after 60 mins by FRET-based Z'-Lyte assay
[20] = Half life in human liver microsomes; type: ADME, microsome
[21] = target: Fibroblast growth factor receptor 1 (Homo sapiens) (UniProt P11362); experiment: Inhibition of FGFR1 (unknown origin) at 1 uM relative to control
[22] = Half life in dog liver microsomes; type: ADME, Canis lupus familiaris, microsome
[23] = MRT in Sprague-Dawley rat at 1 mg/kg, iv by LC-MS/MS analysis; type: ADME, organism-based; conditions: in vivo; how it was run: as §1
[24] = target: Cyclin-dependent kinase 5/CDK5 activator 1 (Homo sapiens) (UniProt Q00535+Q15078); experiment: Inhibition of CDK5/p35 (unknown origin) at 1 uM relative to control; type: protein-complex assay
[25] = target: Tyrosine-protein kinase TXK (Homo sapiens) (UniProt P42681); experiment: Inhibition of TXK (unknown origin) at 1 uM relative to control
Chain of Tyrosine-protein kinase TXK (Homo sapiens) (P42681 whole entry): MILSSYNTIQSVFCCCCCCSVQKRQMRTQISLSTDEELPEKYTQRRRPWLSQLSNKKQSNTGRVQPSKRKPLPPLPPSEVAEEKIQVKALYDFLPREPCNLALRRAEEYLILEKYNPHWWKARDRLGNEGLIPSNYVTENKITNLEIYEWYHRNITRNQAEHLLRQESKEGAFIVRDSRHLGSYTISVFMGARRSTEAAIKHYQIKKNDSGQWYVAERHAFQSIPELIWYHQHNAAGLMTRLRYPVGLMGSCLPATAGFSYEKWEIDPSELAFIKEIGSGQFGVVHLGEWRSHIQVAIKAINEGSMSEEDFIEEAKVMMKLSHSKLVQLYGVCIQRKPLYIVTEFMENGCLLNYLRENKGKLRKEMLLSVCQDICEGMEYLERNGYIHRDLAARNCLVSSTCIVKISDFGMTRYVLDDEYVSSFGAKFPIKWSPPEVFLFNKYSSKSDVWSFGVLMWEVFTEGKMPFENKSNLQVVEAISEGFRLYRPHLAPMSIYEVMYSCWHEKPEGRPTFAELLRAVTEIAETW

[26] = Intrinsic clearance in rat liver microsomes; type: ADME, microsome; conditions: read-out: CLH
[27] = Intrinsic clearance in dog liver microsomes; type: ADME, Canis lupus familiaris, microsome; conditions: read-out: CLH
[28] = Intrinsic clearance in rat hepatocytes assessed per million cells; type: ADME, cell-based, Hepatocyte
NCI-H1975 [29] = experiment: In vivo anti tumor activity against human NCI-H1975 cells xenografted in nude C.B-17 SCID mouse model assessed as relative tumor volume at 5 mg/kg, ig for 18 days measured twice a week relative to control; type: functional
How it was run: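 C.B-17 SCID mice received s.c. inoculation of 5 × 10^6 H1975 cells. At 100-150 mm3 they were randomized (n = 9 per group) and dosed intragastrically once daily for 18 days, with PBS as the control. Tumors were measured by caliper twice weekly, with V = length × width²/2. RTV = V/V0, and T/C% = treated mean RTV / control mean RTV × 100.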

[30] = target: Tyrosine-protein kinase Fyn (Homo sapiens) (UniProt P06241); experiment: Inhibition of FYN (unknown origin) at 1 uM relative to control
Chain of Tyrosine-protein kinase Fyn (Homo sapiens) (P06241 2-537 limits assumed): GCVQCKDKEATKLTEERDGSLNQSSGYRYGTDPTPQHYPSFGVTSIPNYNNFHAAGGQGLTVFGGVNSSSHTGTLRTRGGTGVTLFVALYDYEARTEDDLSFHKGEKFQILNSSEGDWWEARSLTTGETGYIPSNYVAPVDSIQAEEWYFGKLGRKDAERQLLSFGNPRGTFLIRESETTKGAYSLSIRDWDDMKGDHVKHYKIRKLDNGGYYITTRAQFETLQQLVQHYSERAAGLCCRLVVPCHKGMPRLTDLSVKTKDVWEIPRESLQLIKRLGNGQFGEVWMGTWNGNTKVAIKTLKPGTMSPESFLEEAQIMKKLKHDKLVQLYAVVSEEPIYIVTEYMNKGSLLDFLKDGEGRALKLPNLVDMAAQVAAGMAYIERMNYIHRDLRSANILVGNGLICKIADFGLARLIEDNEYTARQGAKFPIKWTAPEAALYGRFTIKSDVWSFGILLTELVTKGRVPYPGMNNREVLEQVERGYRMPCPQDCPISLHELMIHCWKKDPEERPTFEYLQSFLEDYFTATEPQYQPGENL

[31] = target: Protein kinase C gamma type (Homo sapiens) (UniProt P05129); experiment: Inhibition of PRKCG (unknown origin) at 1 uM relative to control
[32] = target: Non-receptor tyrosine-protein kinase TYK2 (Homo sapiens) (UniProt P29597); experiment: Inhibition of TYK2 (unknown origin) at 1 uM relative to control
[33] = target: Serine/threonine-protein kinase Chk2 (Homo sapiens) (UniProt O96017); experiment: Inhibition of CHEK2 (CHK2) (unknown origin) at 1 uM relative to control
[34] = target: ALK tyrosine kinase receptor (Homo sapiens) (UniProt Q9UM73); experiment: Inhibition of ALK (unknown origin) at 1 uM relative to control
[35] = target: Calcium/calmodulin-dependent protein kinase type II subunit beta (Homo sapiens) (UniProt Q13554); experiment: Inhibition of CAMK2B (unknown origin) at 1 uM relative to control
[36] = target: Cytoplasmic tyrosine-protein kinase BMX (Homo sapiens) (UniProt P51813); experiment: Inhibition of BMX (unknown origin) at 1 uM relative to control

## C=CC(=O)Nc1cc(Nc2nccc(-c3cn4c5c(cccc35)CCC4)n2)c(OC)cc1N(C)CCN(C)C
[1]
  inhibition: 6%
[2]
  inhibition: 94%
[3]
  half-life: 0.482 h
[4]
  MRT: 5.7 h
NCI-H1975 [5]
  Activity: 113.52 mm3
[6]
  inhibition: 37%
[7]
  inhibition: -1%
[8]
  inhibition: 75%
[9]
  inhibition: 117%
[10]
  inhibition: 8%
[11]
  AUC(0-t) at 24 h: 995 ng·h/mL
[12]
  inhibition: 9%
[13]
  inhibition: 5%
[14]
  inhibition: 13%
[15]
  inhibition: 4%
NCI-H1975 [16]
  IC50: 103 nM
[17]
  inhibition: 7%
[18]
  inhibition: 20%
[19]
  IC50: 2.6 to 2.9 nM
[20]
  half-life: > 3 h
[21]
  inhibition: 7%
[22]
  half-life: 0.525 h
[23]
  MRT: 4.7 h
[24]
  inhibition: 1%
[25]
  inhibition: 88%
[26]
  CLint scaled: 54 mL/min/kg
[27]
  CLint scaled: 63.4 mL/min/kg
[28]
  CLH: 21 µL/min/10^6 cells
NCI-H1975 [29]
  T/C: 56.4%
[30]
  inhibition: 7%
[31]
  inhibition: -2%
[32]
  inhibition: 14%
[33]
  inhibition: -2%
[34]
  inhibition: 84%
[35]
  inhibition: 14%
[36]
  inhibition: 80%
